Measured values as given in ChEMBL document CHEMBL1130340, “Semisynthetic derivatives of purpuromycin as potential topical agents for vaginal infections” (1997).
≈ marks a conversion by molar mass, not a printed value.

Columns and labels:
Candida tropicalis [1] = experiment: In vitro antimicrobial activity against Candida tropicalis (2); assay type: functional
Outline: (§1)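 Candida: broth microdilution MIC in phosphate-buffered Yeast Nitrogen Base broth with glucose (1% w/v) and L-asparagine (0.15% w/v); inoculum about 10^4 cfu/mL; 37 °C, 20–24 h.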

Streptococcus pneumoniae = experiment: In vitro antimicrobial activity against Streptococcus pneumoniae L44; assay type: functional
Outline: (§2)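 Streptococci: broth microdilution MIC in Todd Hewitt broth; inoculum about 10^4 cfu/mL; 37 °C, 20–24 h.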

[2] = test system: Staphylococcus epidermidis; experiment: In vitro antimicrobial activity against Staphylococcus epidermidis ATCC 12228; assay type: functional
Outline: (§3)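 Broth microdilution MIC in Oxoid Iso-Sensitest broth; inoculum about 10^4 cfu/mL; 37 °C for 20–24 h.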

Haemophilus influenzae = experiment: In vitro antimicrobial activity against Haemophilus influenza ATCC 19418; assay type: functional
Outline: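 Broth microdilution MIC in Brain Heart Infusion broth plus 1% (v/v) supplement C; inoculum about 10^4 cfu/mL; 37 °C.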

Streptococcus pyogenes = experiment: In vitro antimicrobial activity against Streptococcus pyogenes L49; assay type: functional; outline: as §2
Candida albicans [3] = experiment: In vitro antimicrobial activity against Candida albicans(24); assay type: functional; outline: as §1
Pseudomonas aeruginosa = experiment: In vitro antimicrobial activity against Pseudomonas aeruginosa ATCC 10145; assay type: functional; outline: as §3
Enterococcus faecalis = experiment: In vitro antimicrobial activity against Enterococcus faecalis ATCC 7080; assay type: functional; outline: as §3
Staphylococcus aureus [4] = experiment: In vitro antimicrobial activity against Staphylococcus aureus L1 65 30% bovine serum; assay type: functional
Outline: (§4)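 Broth microdilution MIC against S. aureus L165 in Iso-Sensitest broth, 37 °C, 20–24 h.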

Candida [5] = experiment: Minimum inhibition concentration for 50% inhibition against Candida species; assay type: functional; outline: as §1
Staphylococcus aureus [6] = experiment: In vitro antimicrobial activity against Staphylococcus aureus L165; assay type: functional; outline: as §3
Escherichia coli = experiment: In vitro antimicrobial activity against Escherichia coli L47; assay type: functional; outline: as §3
Neisseria gonorrhoeae = experiment: In vitro antimicrobial activity against Neisseria gonorrhoeae L997; assay type: functional
Outline: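 Broth microdilution MIC in GC Base broth plus 1% (v/v) IsoVitaleX; inoculum about 10^4 cfu/mL; 37 °C.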

Gardnerella vaginalis [7] = experiment: In vitro antimicrobial activity against Gardnerella vaginalis (MIC50); assay type: functional
Outline: (§5)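 Agar dilution MIC in Casman medium with 5% (v/v) whole and 0.15% (v/v) lysed rabbit blood; inoculum about 10^5 cfu; 48 h at 37 °C under N2-CO2-H2 (80:10:10).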

Gardnerella vaginalis [8] = experiment: In vitro antimicrobial activity against Gardnerella vaginalis (MIC90); assay type: functional; outline: as §5
Trichomonas vaginalis [9] = experiment: Antimicrobial activity against Trichomonas vaginalis; assay type: functional
Outline: (§6)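 Broth microdilution in Trichomonas Culture Medium Base plus 10% horse serum; about 10^5 cells/mL; 48 h at 37 °C under N2-CO2-H2; MIC read by microscopy for viable (motile) protozoa.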

Cutibacterium acnes = experiment: In vitro antimicrobial activity against Propionibacterium acnes ATCC 6919; assay type: functional
Outline: (§7)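 Anaerobe MIC by broth microdilution in Wilkins-Chalgren broth; inoculum 5 × 10^5 cfu/mL; 37 °C.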

Proteus vulgaris = experiment: In vitro antimicrobial activity against Proteus vulgaris ATCC881; assay type: functional; outline: as §3
Candida [10] = experiment: Minimum inhibition concentration for 90% inhibition against Candida species; assay type: functional; outline: as §1
[11] = test system: Staphylococcus haemolyticus; experiment: In vitro antimicrobial activity against Staphylococcus haemolyticus L602; assay type: functional; outline: as §3
Bacteroides fragilis = experiment: In vitro antimicrobial activity against Bacteroides fragilis ATCC 25285; assay type: functional; outline: as §7
Staphylococcus aureus [12] = experiment: In viro antimicrobial activity against Staphylococcus aureus L16510 x e+6 cfu/ml; assay type: functional; outline: as §4
Candida albicans [13] = experiment: In vitro antimicrobial activity against Candida albicans L145; assay type: functional; outline: as §1
Staphylococcus aureus [14] = experiment: In viro antimicrobial activity against Staphylococcus aureus L165 10 x e+6 cfu/ml; assay type: functional; outline: as §4
Candida albicans [15] = experiment: Candida albicans L145; assay type: functional; outline: as §1
Candida albicans [16] = experiment: In vitro antimicrobial activity against Candida albicans (24); assay type: functional; outline: as §1
Nakaseomyces glabratus [17] = experiment: In vitro antimicrobial activity against Candida glabrata (1)1; assay type: functional; outline: as §1
Trichomonas vaginalis [18] = experiment: In vitro antimicrobial activity against Trichomonas vaginalis; assay type: functional; outline: as §6
Staphylococcus aureus [19] = experiment: In vitro antimicrobial activity against Staphylococcus aureus L165 30% bovine serum; assay type: functional; outline: as §4
Trichophyton benhamiae = experiment: In vitro antimicrobial activity against Trichophyton mentagrophytes L364; assay type: functional, Arthroderma benhamiae
Outline: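 Broth microdilution MIC in YM broth; inoculum 1% (v/v) suspension of mycelia and conidia; 30 °C for 72 h.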

Candida tropicalis [20] = experiment: In vitro antimicrobial activity against Candida tropicalis; assay type: functional; outline: as §1
Nakaseomyces glabratus [21] = experiment: In vitro antimicrobial activity against Candida glabrata (1); assay type: functional; outline: as §1

SMILES | MIC (Streptococcus pneumoniae) | MIC [2] | MIC (Haemophilus influenzae) | MIC (Streptococcus pyogenes) | MIC (Pseudomonas aeruginosa) | MIC (Enterococcus faecalis) | MIC (Staphylococcus aureus [4]) | MIC50 (Candida [5]) | MIC (Staphylococcus aureus [6]) | MIC (Escherichia coli) | MIC (Neisseria gonorrhoeae) | MIC50 (Gardnerella vaginalis [7]) | MIC90 (Gardnerella vaginalis [8]) | MIC (Cutibacterium acnes) | MIC (Proteus vulgaris) | MIC90 (Candida [10]) | MIC [11] | MIC (Bacteroides fragilis) | MIC (Candida albicans [13]) | MIC (Staphylococcus aureus [14]) | other results
COC(=O)c1cc2cc3c(c(O)c2c(=O)o1)OC1(Cc2c(O)c4c(c(O)c2O1)C(=O)C(OC)=CC4=O)CC3O (configuration not stated) | 0.06 µg/mL (≈ 0.111 µM) | 0.03 µg/mL (≈ 0.0557 µM) | 0.03 µg/mL (≈ 0.0557 µM) | 0.25 µg/mL (≈ 0.464 µM) | > 128 µg/mL | 0.06 µg/mL (≈ 0.111 µM) | 8 µg/mL (≈ 14.9 µM) | 1 µg/mL (≈ 1.86 µM) | 0.03 µg/mL (≈ 0.0557 µM) | 8 µg/mL (≈ 14.9 µM) | 0.06 µg/mL (≈ 0.111 µM) | 8 µg/mL (≈ 14.9 µM) | 8 µg/mL (≈ 14.9 µM) | 0.03 µg/mL (≈ 0.0557 µM) | 32 µg/mL (≈ 59.4 µM) | 2 µg/mL (≈ 3.71 µM) | 0.03 µg/mL (≈ 0.0557 µM) | 0.25 µg/mL (≈ 0.464 µM) | 1 µg/mL (≈ 1.86 µM) | – | MIC (Candida tropicalis [1]): 128 µg/mL (≈ 238 µM); MIC (Candida albicans [3]): 0.25 µg/mL (≈ 0.464 µM); MIC (Trichomonas vaginalis [9]): 8 µg/mL (≈ 14.9 µM); MIC (Staphylococcus aureus [12]): 0.06 µg/mL (≈ 0.111 µM)
COC(=O)c1cc2cc3c(c(O)c2c(=O)o1)OC1(CC2=C(O1)C(=O)c1c(O)c(NCCO)cc(O)c1C2=O)CC3O (configuration not stated) | 0.016 µg/mL (≈ 0.0282 µM) | 0.06 µg/mL (≈ 0.106 µM) | 0.06 µg/mL (≈ 0.106 µM) | 0.03 µg/mL (≈ 0.0529 µM) | > 128 µg/mL | 0.06 µg/mL (≈ 0.106 µM) | 1 µg/mL (≈ 1.76 µM) | – | 0.06 µg/mL (≈ 0.106 µM) | > 128 µg/mL | 0.03 µg/mL (≈ 0.0529 µM) | – | – | 0.004 µg/mL (≈ 0.00705 µM) | > 128 µg/mL | – | 0.13 µg/mL (≈ 0.229 µM) | 0.13 µg/mL (≈ 0.229 µM) | – | 0.13 µg/mL (≈ 0.229 µM) | MIC (Candida albicans [15]): > 128 µg/mL
CNc1cc(O)c2c(c1O)C(=O)C1=C(CC3(CC(O)c4cc5cc(C(=O)OC)oc(=O)c5c(O)c4O3)O1)C2=O (configuration not stated) | 0.016 µg/mL (≈ 0.0298 µM) | 0.008 µg/mL (≈ 0.0149 µM) | 0.13 µg/mL (≈ 0.242 µM) | 0.03 µg/mL (≈ 0.0558 µM) | > 128 µg/mL | 0.03 µg/mL (≈ 0.0558 µM) | 0.25 µg/mL (≈ 0.465 µM) | 2 µg/mL (≈ 3.72 µM) | 0.016 µg/mL (≈ 0.0298 µM) | > 128 µg/mL | 0.06 µg/mL (≈ 0.112 µM) | 1 µg/mL (≈ 1.86 µM) | 2 µg/mL (≈ 3.72 µM) | 0.008 µg/mL (≈ 0.0149 µM) | > 128 µg/mL | 2 µg/mL (≈ 3.72 µM) | 0.016 µg/mL (≈ 0.0298 µM) | 0.03 µg/mL (≈ 0.0558 µM) | 2 µg/mL (≈ 3.72 µM) | 0.06 µg/mL (≈ 0.112 µM) | MIC (Candida tropicalis [1]): 64 µg/mL (≈ 119 µM); MIC (Candida albicans [16]): 0.25 µg/mL (≈ 0.465 µM); MIC (Nakaseomyces glabratus [17]): 128 µg/mL (≈ 238 µM); MIC (Trichomonas vaginalis [18]): 1 µg/mL (≈ 1.86 µM)
CCNc1cc(O)c2c(c1O)C(=O)C1=C(CC3(CC(O)c4cc5cc(C(=O)OC)oc(=O)c5c(O)c4O3)O1)C2=O (configuration not stated) | 0.06 µg/mL (≈ 0.109 µM) | 0.06 µg/mL (≈ 0.109 µM) | 0.06 µg/mL (≈ 0.109 µM) | 0.06 µg/mL (≈ 0.109 µM) | > 128 µg/mL | 0.06 µg/mL (≈ 0.109 µM) | 1 µg/mL (≈ 1.81 µM) | 2 µg/mL (≈ 3.63 µM) | 0.06 µg/mL (≈ 0.109 µM) | > 128 µg/mL | 0.06 µg/mL (≈ 0.109 µM) | 2 µg/mL (≈ 3.63 µM) | 2 µg/mL (≈ 3.63 µM) | 0.06 µg/mL (≈ 0.109 µM) | > 128 µg/mL | 4 µg/mL (≈ 7.25 µM) | 0.06 µg/mL (≈ 0.109 µM) | 0.06 µg/mL (≈ 0.109 µM) | 2 µg/mL (≈ 3.63 µM) | 0.06 µg/mL (≈ 0.109 µM) | MIC (Candida tropicalis [1]): 64 µg/mL (≈ 116 µM); MIC (Candida albicans [16]): 0.25 µg/mL (≈ 0.453 µM); MIC (Nakaseomyces glabratus [17]): 32 µg/mL (≈ 58 µM); MIC (Trichomonas vaginalis [18]): 8 µg/mL (≈ 14.5 µM)
COC(=O)c1cc2cc3c(c(O)c2c(=O)o1)OC1(CC2=C(O1)C(=O)c1c(O)c(NCCN(C)C)cc(O)c1C2=O)CC3O (configuration not stated) | 0.06 µg/mL (≈ 0.101 µM) | – | – | – | 128 µg/mL (≈ 215 µM) | – | – | – | 0.13 µg/mL (≈ 0.219 µM) | 16 µg/mL (≈ 26.9 µM) | – | – | – | 0.06 µg/mL (≈ 0.101 µM) | 128 µg/mL (≈ 215 µM) | – | 0.5 µg/mL (≈ 0.841 µM) | 0.5 µg/mL (≈ 0.841 µM) | 64 µg/mL (≈ 108 µM) | 0.13 µg/mL (≈ 0.219 µM) | MIC (Staphylococcus aureus [19]): 0.25 µg/mL (≈ 0.421 µM); MIC (Trichophyton benhamiae): 128 µg/mL (≈ 215 µM)
COC(=O)c1cc2cc3c(c(O)c2c(=O)o1)OC1(CC2=C(O1)C(=O)c1c(O)c(NCc4ccccc4)cc(O)c1C2=O)CC3O (configuration not stated) | 0.06 µg/mL (≈ 0.0978 µM) | 0.13 µg/mL (≈ 0.212 µM) | 2 µg/mL (≈ 3.26 µM) | 1 µg/mL (≈ 1.63 µM) | > 128 µg/mL | 4 µg/mL (≈ 6.52 µM) | – | – | 0.5 µg/mL (≈ 0.815 µM) | > 128 µg/mL | 0.25 µg/mL (≈ 0.407 µM) | – | – | – | > 128 µg/mL | – | 0.13 µg/mL (≈ 0.212 µM) | – | > 128 µg/mL | 1 µg/mL (≈ 1.63 µM) | MIC (Staphylococcus aureus [19]): 32 µg/mL (≈ 52.2 µM)
COC(=O)c1cc2cc3c(c(O)c2c(=O)o1)OC1(CC2=C(O1)C(=O)c1c(O)c(N)cc(O)c1C2=O)CC3O (configuration not stated) | 0.016 µg/mL (≈ 0.0306 µM) | 0.03 µg/mL (≈ 0.0573 µM) | 0.06 µg/mL (≈ 0.115 µM) | 0.03 µg/mL (≈ 0.0573 µM) | > 128 µg/mL | 0.06 µg/mL (≈ 0.115 µM) | 1 µg/mL (≈ 1.91 µM) | 64 µg/mL (≈ 122 µM) | 0.03 µg/mL (≈ 0.0573 µM) | > 128 µg/mL | 0.03 µg/mL (≈ 0.0573 µM) | 0.06 µg/mL (≈ 0.115 µM) | 0.06 µg/mL (≈ 0.115 µM) | 0.008 µg/mL (≈ 0.0153 µM) | > 128 µg/mL | 128 µg/mL (≈ 245 µM) | 0.06 µg/mL (≈ 0.115 µM) | 0.06 µg/mL (≈ 0.115 µM) | 32 µg/mL (≈ 61.1 µM) | 0.06 µg/mL (≈ 0.115 µM) | MIC (Candida albicans [16]): 2 µg/mL (≈ 3.82 µM); MIC (Candida tropicalis [20]): 128 µg/mL (≈ 245 µM); MIC (Trichomonas vaginalis [9]): 0.5 µg/mL (≈ 0.955 µM); MIC (Nakaseomyces glabratus [21]): 32 µg/mL (≈ 61.1 µM)
